High-throughput results as filed in PubChem.
KCNQ1 pot: potentiators or activators of KCNQ1 channel, primary screen, cell-based, thallium flux, high-throughput. 310,000 compounds, 0.35% hits. CHO-K1 KCNQ1, thallium flux FluxOR fluorescence; hits give high values. Potassium voltage-gated channel subfamily KQT member 1 (Homo sapiens), P51787. AID 2648, 2010. B-score at 10 µM;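 active means fluorescence ratio B-score, a plate-corrected score, at least three library SD, with initial intensity B-score within 5 SD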
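Test system: CHO-K1 cells stably expressing KCNQ1 / Medium: assay buffer / Also added: depolarizing K+/Tl+ stimulus, K2SO4 and Tl2SO4 each 12.5 mM in 5x stock / Incubation: 90 min dye loading and 20 min compound exposure, both at room temperature / Signal: thallium influx via FluxOR fluorescence, kinetic imaging / Evaluation: B score of baseline-normalized fluorescence ratio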
KCNK3 block: human KCNK3 channel inhibitors, primary screen, CHO cells, FluxOR thallium flux, B-score. B-score at 10 µM. Potassium channel subfamily K member 3 (Homo sapiens), O14649. 340,000 compounds, 0.84% hits. AID 602410, 2012. FluxOR fluorescence; hits give low values;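 active means B-score under library mean minus 4 SD, starting fluorescence ratio at most library mean plus 5 SD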;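 further: more negative B-score means stronger inhibition of thallium flux through KCNK3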
Target sequence (O14649 whole entry, looked up): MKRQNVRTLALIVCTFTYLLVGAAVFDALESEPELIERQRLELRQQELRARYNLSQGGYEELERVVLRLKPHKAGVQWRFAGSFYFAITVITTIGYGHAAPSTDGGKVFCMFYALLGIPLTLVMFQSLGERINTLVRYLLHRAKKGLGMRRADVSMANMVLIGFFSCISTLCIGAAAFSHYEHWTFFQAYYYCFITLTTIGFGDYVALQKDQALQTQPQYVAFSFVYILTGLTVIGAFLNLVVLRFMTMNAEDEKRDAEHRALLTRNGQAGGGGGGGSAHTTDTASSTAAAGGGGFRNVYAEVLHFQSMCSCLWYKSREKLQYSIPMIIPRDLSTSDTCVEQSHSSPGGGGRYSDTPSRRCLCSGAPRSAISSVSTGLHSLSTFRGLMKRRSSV
hERG rescue: hERG rescue from dofetilide block, primary screen, cell-based, CHO-hERG, FluxOR thallium flux, dofetilide IC70; 310,000 compounds, 0.51% hits; dofetilide IC70 present; Voltage-gated inwardly rectifying potassium channel KCNH2 (Homo sapiens), Q12809; activation (rescue from dofetilide block), less the hit threshold, % at 10 µM;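 active means activation above the mean of controls blocked by dofetilide plus 5 SD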;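 further: thallium influx through hERG after potassium depolarization seen as dye fluorescence rise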
KCNQ1 inh: inhibitors of human KCNQ1 channel, primary screen, cell-based, thallium flux, high-throughput | CHO-K1 KCNQ1, FluxOR thallium flux fluorescence; hits give high values | B-score at 10 µM | AID 2642, 2010 | Potassium voltage-gated channel subfamily KQT member 1 (Homo sapiens), P51787 | 310,000 compounds, 1.3% hits;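 active means compounds whose thallium flux B-score, printed positive for inhibition, exceeds three library SD while starting fluorescence stays within three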;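 further: channel opened by potassium depolarization with thallium stimulus after 20 min compound exposure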
Kir21 block: inhibitors of mouse Kir2.1 inward-rectifier potassium channel; Inward rectifier potassium channel 2 (Mus musculus), P35561; AID 1672, 2009; HEK293-Kir2.1, FluxOR thallium flux fluorescence; hits give low values; B-score at 10 µM; 310,000 compounds, 0.85% hits;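 active means fluorescence ratio B-score at or below minus 3 SD of library scores, with starting-brightness B-score within 2 SD, cut at about -4.2 in these data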;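 further: channel flux triggered by added potassium and thallium sulfate stimulus; B-score of peak minus minimum fluorescence over baseline after thallium stimulus; more negative B-score means stronger Kir2.1 block with less thallium influx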
KCNK9 inh: KCNK9 potassium channel inhibitors, primary screen, HEK293 cells, thallium flux; B-score at 10 µM; Potassium channel subfamily K member 9 (Homo sapiens), Q9NPC2; 310,000 compounds, 1.2% hits; FluxOR thallium flux fluorescence; hits give low values;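 active means ratio B-score over 3 SD below the library mean, with starting fluorescence within 5 SD of its mean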;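 further: negative B-score means less thallium flux so channel inhibition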
KCNQ1 inh valid: KCNQ1 potassium channel inhibitors, confirmation, cell-based, Tl flux, duplicate. shares compounds with KCNQ1 inh. KCNQ1 cell line, FluxOR thallium flux fluorescence. inhibition, % at 10 µM. 1,600 compounds, 93% hits. AID 588353, 2011;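 active means primary screen active, with duplicate mean exceeding buffer control mean plus 3 SD of buffer wells, cut at about 28% in these data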
CHO Tl flux: thallium flux effects in parental CHO cells, counter-screen for KCNQ1 inhibitor project, cell-based, Tl flux; shares compounds with KCNQ1 inh; parental CHO-K1, FluxOR thallium flux fluorescence ratio; hits give low values; zero means no signal rise above baseline; fluorescence ratio (Tl flux) at 10 µM; 1,600 compounds, 21% hits; AID 588366, 2011;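 active means mean of duplicate thallium-flux fluorescence ratios in parental host cells more than 5 SD below the buffer control mean, cut at about 0.38 in these data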;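 further: ratio is peak minus minimum fluorescence divided by baseline fluorescence; actives read low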
KCNQ1 APC inh: KCNQ1 channel inhibitors, confirmation, orthogonal assay, cell-based, automated electrophysiology. shares compounds with KCNQ1 inh. KCNQ1-CHO cells, automated patch clamp current. calls only at 10 µM. 490 compounds, 20% hits;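 active means KCNQ1 current drop exceeding 3 SD of negative control wells, seen in both duplicate runs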;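 further: steady state current during a 2 s step from -80 to +40 mV; negative values mean current inhibition and positive values mean potentiation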
KCNQ2 spec: KCNQ2 channel inhibition, selectivity assay for KCNQ1 inhibitor project, cell-based; shares compounds with KCNQ1 inh; KCNQ2 cells, FluxOR thallium flux fluorescence; inhibition, % at 10 µM; 1,600 compounds, 71% hits; AID 651746, 2012;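 active means mean percent inhibition of the KCNQ2 thallium signal more than 5 SD above the buffer-only control wells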;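 further: KCNQ2 expressed in CHO cells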
KCNQ1-KCNE1 inh: KCNQ1/KCNE1 channel inhibition, selectivity assay for KCNQ1 inhibitor project, CHO-K1 cells, thallium flux, FluxOR | shares compounds with KCNQ1 inh | FluxOR thallium flux fluorescence | inhibition, % at 10 µM | 1,600 compounds, 77% hits;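 active means mean percent inhibition of duplicate wells above the buffer-only control mean plus 3 SD of those controls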
KCNK9 inh conf: KCNK9 potassium channel inhibitors, confirmation, HEK293 cells, thallium flux, duplicate; 4,900 compounds, 43% hits; AID 492992, 2010; FluxOR thallium flux fluorescence; inhibition, % at 10 µM; shares compounds with KCNK9 inh;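 active means thallium signal inhibited by more than 5 SD of the compound-free buffer control wells, on both duplicate plates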
Kir2-1 spec: mouse Kir2.1 channel inhibition, confirmation, selectivity assay for KCNK9 modulator project, cell-based, HEK293, thallium flux | Kir2.1 cells, FluxOR thallium flux fluorescence | inhibition, % at 10 µM | shares compounds with KCNK9 inh | 4,900 compounds, 4% hits;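 active means thallium signal drop more than 5 SD beyond the mean of the no-compound control wells, seen in both duplicate plates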;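 further: signal is fluorescence rise after thallium addition divided by baseline fluorescence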
KCNK9 uninduced: thallium flux in non-induced HEK293 cells, confirmation, counter-screen for KCNK9 inhibitor project, cell-based, second counter screen, non-induced KCNK9-HEK293. shares compounds with KCNK9 inh. FluxOR thallium flux. inhibition, % at 10 µM. 4,900 compounds, 40% hits. AID 492997, 2010;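 active means thallium signal drop beyond 5 SD of the untreated control mean, on both duplicate plates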
Each line names hits and unclear results; the compound was inactive in the other large screens (follow-up assays come after a bar, where shown). Only some compounds are listed: those with a hit (about 3.7% of all), similar ones and a draw of the others.

S=C1NC2=C(CCC/C2=C\c2ccccc2)C(c2ccccc2)N1 (centres undefined)	none
COc1ccc(NC(=O)CNS(=O)(=O)c2ccc(Cl)cc2)cc1	none
O=C(NCCc1csc(-c2ccc(C(F)(F)F)cc2)n1)c1cccs1	none
Cc1ccc(N2CCN(C(=O)c3cc(COc4c(C)cccc4C)on3)CC2)c(C)c1	KCNQ1 inh 7 | KCNQ1 inh valid 86 | CHO Tl flux inactive | KCNQ2 spec 113% | KCNQ1-KCNE1 inh 108% | KCNK9 inh conf inactive | Kir2-1 spec inactive | KCNK9 uninduced inactive
CCN1C(c2ccccc2)C(C)C(=O)C(C)C1c1ccccc1 (centres undefined)	KCNQ1 inh 8 | KCNQ1 inh valid 120 | CHO Tl flux inactive | KCNQ1 APC inh inactive | KCNQ2 spec 89% | KCNQ1-KCNE1 inh 128% | KCNK9 inh conf inactive | Kir2-1 spec inactive | KCNK9 uninduced inactive
O=c1c2cc(-c3ccccc3)sc2ncn1/N=C/c1ccco1	none | KCNK9 inh conf inactive | Kir2-1 spec inactive | KCNK9 uninduced inactive
COc1ccccc1N1CCN(C(=O)CSc2nc3ccccc3nc2N2CCCCC2)CC1	KCNQ1 inh 6 | KCNQ1 inh valid 70.0 | CHO Tl flux inactive | KCNQ2 spec inactive | KCNQ1-KCNE1 inh 99.0% | KCNK9 inh conf inactive | Kir2-1 spec inactive | KCNK9 uninduced inactive
O=C(c1ccc2ccccc2c1)C1CCCN(C(=O)c2noc3c2CCCC3)C1 (centres undefined)	none | KCNK9 inh conf inactive | Kir2-1 spec inactive | KCNK9 uninduced inactive
CCC(CC)NC(=O)Nc1ccc(F)c(Cl)c1	KCNQ1 inh 9, KCNK9 inh -8.58 | KCNQ1 inh valid 44.5 | CHO Tl flux inactive | KCNQ2 spec inactive | KCNQ1-KCNE1 inh 62.5% | KCNK9 inh conf 44.0% | Kir2-1 spec inactive | KCNK9 uninduced inactive
